ChEMBL document CHEMBL1153312, “Discovery of substituted 2,4,4-triarylimidazoline derivatives as potent and selective neuropeptide Y Y5 receptor antagonists” (Bioorg Med Chem Lett, 2009)

Experiments:
[1] = molecular target: T1, Neuropeptide Y receptor type 5 (Homo sapiens, UniProt Q15761); experiment: Displacement of [125I]PYY from human recombinant neuropeptide Y5 receptor expressed in thymidine kinase-deficient mouse LM cells; format: cell-based
T1 sequence (Q15761 whole entry): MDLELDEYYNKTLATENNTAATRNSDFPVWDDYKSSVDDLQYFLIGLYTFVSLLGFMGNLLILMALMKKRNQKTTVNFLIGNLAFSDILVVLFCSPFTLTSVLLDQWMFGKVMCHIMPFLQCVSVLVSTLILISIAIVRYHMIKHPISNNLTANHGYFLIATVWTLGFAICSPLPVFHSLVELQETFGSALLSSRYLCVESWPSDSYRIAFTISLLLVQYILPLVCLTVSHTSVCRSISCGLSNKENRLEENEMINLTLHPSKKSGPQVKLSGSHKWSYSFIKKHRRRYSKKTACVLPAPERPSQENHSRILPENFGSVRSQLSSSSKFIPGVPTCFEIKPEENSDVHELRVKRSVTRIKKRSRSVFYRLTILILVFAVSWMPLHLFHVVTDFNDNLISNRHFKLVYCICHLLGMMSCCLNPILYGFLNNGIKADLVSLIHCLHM
In short: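 [125I]PYY displacement in membranes of LMtk- cells expressing recombinant human Y5 receptor; IC50 determined.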

[2] = Ratio of drug level in cerebrospinal fluid to brain of Sprague-Dawley rat at 10 mg/kg, po after 2 hrs; format: ADME, organism-based, CSF/Brain; parameters: dose 10 mg/kg, route oral; conditions: in vivo
In short: (§1)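 Rats dosed orally at 10 mg/kg; plasma, brain (nmol/g) and CSF levels measured 2 h post-dose. Brain-to-plasma and CSF-to-brain ratios were calculated from these levels.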

[3] = Ratio of drug level in brain to plasma of Sprague-Dawley rat at 10 mg/kg, po after 2 hrs; format: ADME, organism-based; parameters: dose 10 mg/kg, route oral; conditions: read-out: BPR; in short: as §1
Brain = experiment: Drug level in Sprague-Dawley rat brain at 10 mg/kg, po after 2 hrs; format: ADME, organism-based; parameters: dose 10 mg/kg, route oral; conditions: in vivo; in short: as §1
[4] = Drug level in Sprague-Dawley rat cerebrospinal fluid at 10 mg/kg, po after 2 hrs; format: ADME, organism-based; parameters: dose 10 mg/kg, route oral; conditions: read-out: Drug uptake; in short: as §1
[5] = Plasma concentration in Sprague-Dawley rat at 10 mg/kg, po after 2 hrs; format: ADME, organism-based; parameters: dose 10 mg/kg, route oral; in short: as §1
[6] = molecular target: T1, Neuropeptide Y receptor type 5; experiment: Antagonist activity at human recombinant neuropeptide Y5 receptor expressed in thymidine kinase-deficient mouse LM cells assessed as inhibition of neuropeptide-induced increase in intracellular calcium level; format: functional, cell-based
Rattus norvegicus [7] = experiment: Inhibition of D-Trp34NPY-induced food intake in Sprague-Dawley rat at 10 mg/kg, po administered 2 hrs before D-Trp34NPY challenge measured for 2 hrs; format: functional; parameters: scale not given: the % may be the effect or the level left
In short: (§2)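 Oral dosing 2 h before third-ventricle injection of D-Trp34NPY, with artificial CSF as vehicle control. Cumulative food intake was recorded over the following 2 h. Data are mean ± SEM, n = 7–8, with P < 0.05 versus the agonist-only group.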

[8] = molecular target: T2, Neuropeptide Y receptor type 2 (Homo sapiens) (UniProt P49146); experiment: Binding affinity to human neuropeptide Y2 receptor
T2 sequence (whole entry): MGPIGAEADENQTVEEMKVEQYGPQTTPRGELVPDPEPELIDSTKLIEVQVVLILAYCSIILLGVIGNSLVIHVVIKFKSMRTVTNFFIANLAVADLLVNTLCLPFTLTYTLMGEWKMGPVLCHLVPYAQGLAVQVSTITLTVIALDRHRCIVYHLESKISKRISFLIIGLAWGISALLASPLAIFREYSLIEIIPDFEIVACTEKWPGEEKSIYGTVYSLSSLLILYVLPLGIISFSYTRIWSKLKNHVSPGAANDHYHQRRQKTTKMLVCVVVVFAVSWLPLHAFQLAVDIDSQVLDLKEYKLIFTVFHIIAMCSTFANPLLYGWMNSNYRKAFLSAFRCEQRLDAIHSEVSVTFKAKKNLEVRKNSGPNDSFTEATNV

[9] = molecular target: T3, Neuropeptide Y receptor type 1 (Homo sapiens) (UniProt P25929); experiment: Binding affinity to human neuropeptide Y1 receptor
T3 sequence (whole entry): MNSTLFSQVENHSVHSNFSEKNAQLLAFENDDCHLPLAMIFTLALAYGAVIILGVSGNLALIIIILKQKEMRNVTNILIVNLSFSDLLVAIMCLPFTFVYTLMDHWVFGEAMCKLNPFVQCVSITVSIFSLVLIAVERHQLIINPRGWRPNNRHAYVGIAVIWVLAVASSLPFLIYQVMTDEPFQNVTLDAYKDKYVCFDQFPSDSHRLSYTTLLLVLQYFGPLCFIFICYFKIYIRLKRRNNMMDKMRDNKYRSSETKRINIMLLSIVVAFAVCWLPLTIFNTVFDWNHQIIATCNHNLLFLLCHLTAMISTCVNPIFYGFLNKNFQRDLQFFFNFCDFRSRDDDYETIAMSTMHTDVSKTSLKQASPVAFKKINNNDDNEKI

[10] = molecular target: Neuropeptide Y receptor type 4 (Homo sapiens) (UniProt P50391); experiment: Binding affinity to human neuropeptide Y4 receptor
Rattus norvegicus [11] = experiment: Inhibition of D-Trp34NPY-induced food intake in Sprague-Dawley rat at 30 mg/kg, po administered 2 hrs before D-Trp34NPY challenge measured for 2 hrs; format: functional; parameters: scale not given: the % may be the effect or the level left; in short: as §2
Rattus norvegicus [12] = experiment: Inhibition of D-Trp34NPY-induced food intake in Sprague-Dawley rat at 3 mg/kg, po administered 2 hrs before D-Trp34NPY challenge measured for 2 hrs; format: functional; parameters: scale not given: the % may be the effect or the level left; in short: as §2

Neuropeptide Y receptor type 4 (Homo sapiens), sequence (P50391 whole entry): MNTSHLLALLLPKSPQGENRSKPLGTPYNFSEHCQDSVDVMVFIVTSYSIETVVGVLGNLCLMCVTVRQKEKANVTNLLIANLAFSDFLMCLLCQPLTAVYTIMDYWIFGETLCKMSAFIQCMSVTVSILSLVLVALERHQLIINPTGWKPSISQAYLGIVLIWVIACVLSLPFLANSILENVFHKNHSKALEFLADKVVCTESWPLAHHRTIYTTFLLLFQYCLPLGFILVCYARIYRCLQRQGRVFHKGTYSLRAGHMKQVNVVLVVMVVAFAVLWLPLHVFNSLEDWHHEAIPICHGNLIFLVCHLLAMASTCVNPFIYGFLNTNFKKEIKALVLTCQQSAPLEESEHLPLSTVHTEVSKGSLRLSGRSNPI

Structure (SMILES) | IC50 [1] [µM] | further results
c1ccc(C2=NC(c3ccccc3)(c3ccccc3)CN2)cc1 | 0.054 | –
OCc1cccc(C2=NC(c3ccc(F)cc3)(c3ccc(F)cc3)CN2)c1 | 0.059 | –
Cc1cccc(C2=NC(c3ccc(F)cc3)(c3ccc(F)cc3)CN2)c1 | 0.03 | –
Fc1ccc(C2(c3ccc(F)cc3)CNC(c3ccccn3)=N2)cc1 | 0.16 | –
O=Cc1cccc(C2=NC(c3ccc(F)cc3)(c3ccc(F)cc3)CN2)c1 | 0.0087 | –
Fc1ccc(C2(c3ccc(F)cc3)CNC(c3ccccc3)=N2)cc1 | 0.032 | –
Fc1ccc(C2(c3ccc(F)cc3)CNC(c3ccc(Cl)cc3)=N2)cc1 | 0.13 | –
Fc1ccc(C2(c3ccc(F)cc3)CNC(c3ccsc3)=N2)cc1 | 0.093 | –
CC(=O)c1cccc(C2=NC(c3ccc(F)cc3)(c3ccc(F)cc3)CN2)c1 | 0.044 | –
Fc1ccc(C2(c3ccc(F)cc3)CNC(c3ccncc3)=N2)cc1 | 0.16 | –
Fc1ccc(C2(c3ccc(F)cc3)CNC(c3cccnn3)=N2)cc1 | 0.56 | –
Nc1cccc(C2=NC(c3ccc(F)cc3)(c3ccc(F)cc3)CN2)c1 | 0.3 | –
N#Cc1cncc(C2=NC(c3ccc(F)cc3)(c3ccc(F)cc3)CN2)c1 | 0.017 | –
Fc1ccc(C2(c3ccc(F)cc3)CNC(c3cccc(F)c3)=N2)cc1 | 0.01 | –
COC(=O)c1cccc(C2=NC(c3ccc(F)cc3)(c3ccc(F)cc3)CN2)c1 | 0.27 | –
CN(C)c1cccc(C2=NC(c3ccc(F)cc3)(c3ccc(F)cc3)CN2)c1 | > 1 | –
COc1cccc(C2=NC(c3ccc(F)cc3)(c3ccc(F)cc3)CN2)c1 | 0.051 | –
Fc1ccc(C2(c3ccc(F)cc3)CNC(c3cncnc3)=N2)cc1 | 0.047 | –
CS(=O)(=O)c1cccc(C2=NC(c3ccc(F)cc3)(c3ccc(F)cc3)CN2)c1 | 0.0092 | –
Fc1ccc(C2(c3ccc(F)cc3)CNC(c3ccc(C(F)(F)F)cc3)=N2)cc1 | 0.16 | –
N#Cc1cccc(C2=NC(c3ccc(F)cc3)(c3ccc(F)cc3)CN2)n1 | 0.039 | –
Fc1ccc(C2(c3ccc(F)cc3)CNC(c3ccccc3Cl)=N2)cc1 | 0.63 | –
Fc1ccc(C2(c3ccc(F)cc3)CNC(c3cccs3)=N2)cc1 | 0.054 | –
Fc1ccc(C2(c3ccc(F)cc3)CNC(c3ncccn3)=N2)cc1 | 0.35 | –

These reach a lower IC50 [1]. Values come first.

IC50 [1] [µM] | Structure (SMILES) | further results
0.0048 | N#Cc1cc(C2=NC(c3ccc(F)cc3)(c3ccc(F)cc3)CN2)ccn1 | –
0.0072 | Fc1ccc(C2(c3ccc(F)cc3)CNC(c3cccnc3)=N2)cc1 | –
0.002 | N#Cc1ccnc(C2=NC(c3ccc(F)cc3)(c3ccc(F)cc3)CN2)c1 | Ratio [2]: 0.004; Kp at 2 h [3]: 4.9; Drug uptake (Brain): 6.4 nmol/g; concentration at 2 h [4]: 0.025 µM; concentration at 2 h [5]: 1.3 µM
0.0081 | O=c1cccc(C2=NC(c3ccc(F)cc3)(c3ccc(F)cc3)CN2)[nH]1 | –
0.0043 | Fc1ccc(C2(c3ccc(F)cc3)CNC(c3cnccn3)=N2)cc1 | Ratio [2]: 0.01; Kp at 2 h [3]: 4.9; IC50 [6]: 0.0024 µM; Activity (Rattus norvegicus [7]): 42%; Drug uptake (Brain): 5.9 nmol/g; Activity [8]: > 10 µM; concentration at 2 h [4]: 0.064 µM; Activity [9]: > 10 µM; Activity [10]: > 10 µM; concentration at 2 h [5]: 1.2 µM; Activity (Rattus norvegicus [11]): 60%; Activity (Rattus norvegicus [12]): 20%
0.0048 | Fc1ccc(C2(c3ccc(F)cc3)CNC(c3cccc(Br)c3)=N2)cc1 | –
0.0062 | Fc1ccc(C2(c3ccc(F)cc3)CNC(c3cccc(C(F)(F)F)c3)=N2)cc1 | –
0.0027 | N#Cc1cccc(C2=NC(c3ccc(F)cc3)(c3ccc(F)cc3)CN2)c1 | Ratio [2]: 0.003; Kp at 2 h [3]: 5.8; Drug uptake (Brain): 8.1 nmol/g; concentration at 2 h [4]: 0.027 µM; concentration at 2 h [5]: 1.4 µM
0.0054 | Fc1ccc(C2(c3ccc(F)cc3)CNC(c3cccc(Cl)c3)=N2)cc1 | –
0.0043 | O=[N+]([O-])c1cccc(C2=NC(c3ccc(F)cc3)(c3ccc(F)cc3)CN2)c1 | –
